# Screening data as filed in PubChem.
# Sampled rows, rich in hits. Any-hit rate of the full collection: about 1.3%.
# RAD52 anneal inh – blocks human RAD52 DNA annealing; inhibition, % at 18.7 µM; AID 651710; 0.46% of 360,000 active; recombinant RAD52 DNA annealing, FRET fluorescence; P43351;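 active = every replicate showing at least 50% inhibition; inconclusive = mean inhibition at least 50% but not in every replicate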
# CASP6 VEID inh – caspase-6 (human) enzyme inhibition. inhibition, % at 12.5 µM. purified caspase-6, Z-VEID-R110 cleavage fluorescence. 0.53% of 350,000 active. P55212;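 active = mean inhibition across replicates at least about 35%, with every replicate also reaching that limit, limit read from the data; inconclusive = only one of the two criteria met; inactive = neither criterion met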;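 also: 0% = median of neutral control wells and 100% = no fluorescence left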
# XiGFP reactiv – activators of X-chromosome reactivation in mouse fibroblasts | activation, % at 7.58 µM | AID 743238 | XiGFP mouse fibroblasts, % GFP-positive cells imaging, 3 d; cells co-treated with 5-aza-dC sensitizer; scaled so ellipticine positive control = 100% | 0.055% of 360,000 active;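 active = mean normalized replicate activation at least 10% and every replicate at or above 10%; inconclusive = only one of the two criteria met; inactive = mean below 10% and not all replicates reach 10%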;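 also: 0% = median of on-plate neutral control wells and 100% = ellipticine 6 µM median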
#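 Material: XiGFP fibroblasts, SV40-immortalized. Buffer or medium: DMEM plus 5-aza-dC sensitizer. Compound: single concentration per compound, delivered by pin transfer. Times: 3 days compound exposure. Controls: ellipticine 6 µM.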
# MLL AF4-AF9 inh – blocks AF4 peptide binding to human AF9; AlphaScreen, biotin-AF4 peptide binding to FLAG-AF9; P42568; 0.47% of 350,000 active; inhibition, % at 10 µM; AID 651704;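 active = every replicate reaching a set inhibition limit, whatever the replicate mean, cut at about 25% in these data; inconclusive = mean inhibition reaches that limit but some replicates miss it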;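 also: 0% = plate neutral control median and 100% = total signal loss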
# Target sequence (P42568 whole entry, looked up): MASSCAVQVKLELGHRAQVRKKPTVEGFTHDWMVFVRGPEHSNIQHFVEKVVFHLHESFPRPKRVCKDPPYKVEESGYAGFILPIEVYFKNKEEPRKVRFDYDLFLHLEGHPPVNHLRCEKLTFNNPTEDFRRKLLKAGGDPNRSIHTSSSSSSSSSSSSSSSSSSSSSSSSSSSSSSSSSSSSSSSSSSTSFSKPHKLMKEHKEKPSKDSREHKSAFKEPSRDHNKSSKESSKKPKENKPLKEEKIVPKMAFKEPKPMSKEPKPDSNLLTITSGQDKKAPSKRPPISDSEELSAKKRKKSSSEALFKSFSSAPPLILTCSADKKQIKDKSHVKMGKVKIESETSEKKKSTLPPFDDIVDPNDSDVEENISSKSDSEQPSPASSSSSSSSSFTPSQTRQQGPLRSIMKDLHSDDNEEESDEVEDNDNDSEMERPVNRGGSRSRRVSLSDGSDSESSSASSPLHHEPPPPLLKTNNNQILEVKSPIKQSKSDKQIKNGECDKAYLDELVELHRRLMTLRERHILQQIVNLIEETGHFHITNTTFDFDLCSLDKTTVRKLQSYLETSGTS
# S100A4 MyoIIA – inhibitors of human S100A4 binding to myosin IIA peptide; inhibition, % at 10.7 µM; AID 652163; S100A4/TAMRA-MyoIIA peptide fluorescence polarization; 0.14% of 360,000 active; P26447;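 active = mean inhibition of at least 70% across replicates, with every replicate also reaching that level; inconclusive = mean inhibition reaches 70% but some replicates fall short; inactive = mean inhibition below 70%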
# Target sequence (P26447 whole entry, looked up): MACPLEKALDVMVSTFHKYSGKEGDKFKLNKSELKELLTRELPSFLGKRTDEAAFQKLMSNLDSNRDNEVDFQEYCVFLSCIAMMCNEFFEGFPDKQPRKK
#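 Compound dosing: one dose per compound; test system: human S100A4 monomer with TAMRA-labelled myosin IIA peptide; probe or stimulus: TAMRA-labelled myosin IIA heavy-chain peptide probe, 5 nM; medium: HEPES buffer with Ca2+, pH 7.2; schedule: 5 min incubation before reading; benchmarks: neutral control DMSO, positive control TFP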
# RAD54 inh – RAD54 (human) branch migration inhibition | RAD54 Holliday junction branch migration, FAM/BHQ fluorescence | inhibition, % at 10.4 µM | 0.14% of 360,000 active | AID 602329;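 active = mean normalized replicate activity at least 40 and at least half of replicates scoring 40 or more; inconclusive = only one of the two criteria met; inactive = mean below 40 and under half of replicates reaching 40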;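 also: 0% = median of neutral control wells and 100% = median of positive control wells; inhibitors cause a drop in the FAM fluorescence signal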
# Numbers without * were called inactive; i = inactive; ? = inconclusive; nt = no result shown; + = active, no number.
SMILES,RAD52 anneal inh,CASP6 VEID inh,XiGFP reactiv,MLL AF4-AF9 inh,S100A4 MyoIIA,RAD54 inh
CCOC(=O)c1c(NC(=O)C2CC2)sc2c1CC(C)(C)OC2,-6,-3,0,-1,34,nt
Cc1csc(=O)n1CC(=O)OCc1nnc(-c2ccc(Cl)cc2)o1,-7,-1,0,-27,+,10
Cc1cccc(-c2nc(NCCCN3CCOCC3)c3ccccc3n2)c1,nt,nt,nt,nt,nt,31
O=C(CCN1CCCCC1)N[C@H]1CC[C@@H](CCNS(=O)(=O)c2ccc(Cl)cc2)O[C@H]1CO,12,-3,0,1,82*,-1
CN(C)CC(=O)Nc1ccc2c(c1)[C@H]1C[C@H](CC(=O)N3CCN(C)CC3)O[C@@H](CO)[C@H]1O2,-4,0,0,0,2,-2
O=C(C[C@@H]1C[C@@H]2c3cc(NC(=O)C4CCOCC4)ccc3O[C@@H]2[C@H](CO)O1)NCCc1ccccc1,1,-1,0,1,24,9
CCn1cc(CNC(=S)Nc2cccc3ccccc23)cn1,-17,53*,0,2,-4,nt
O=C(C[C@@H]1CC[C@@H]2[C@H](COC[C@H](O)CN2S(=O)(=O)c2ccccc2)O1)NCc1ccc(-c2ccccc2)cc1,18,-5,0,6,0,-1
O=C(O)CSc1cc(NS(=O)(=O)c2ccc(Br)cc2)c2ccccc2c1O,-20,95*,0,-1,10,2
COc1ccc(NC(=O)N(C)C[C@@H]2Oc3ncc(-c4ccccc4)cc3C(=O)N([C@H](C)CO)C[C@@H]2C)cc1,nt,nt,0,nt,nt,nt
C[C@@H](NC(=O)C[C@H]1C=C[C@@H](NC(=O)C2CCC2)[C@H](CO)O1)c1ccccc1,0,-6,-1,3,101*,0
COc1ccc2c3c(n(C)c2c1)[C@H](CO)NCC31CCN(C(=O)c2ccccc2)CC1,nt,nt,0,nt,nt,nt
CCOc1ccc(N(CC(=O)Nc2cc(Cl)ccc2C)S(C)(=O)=O)cc1,-8,57*,0,-5,14,3
COc1ccccc1S(=O)(=O)N[C@@H]1C=C[C@@H](CC(=O)N2CCOCC2)O[C@H]1CO,0,53*,0,-5,3,-16
C[C@@H]1CN(C)C(=O)Cc2cc(N(C)C)ccc2O[C@H]1CN(C)C(=O)OC(C)(C)C,nt,nt,0,nt,nt,nt
C[C@H]1CN(C)C(=O)c2cc(NS(C)(=O)=O)ccc2O[C@H]1CN(C)C,nt,nt,0,nt,nt,nt
Cc1ccc(-c2ccc([C@@H]3[C@@H](CO)N4C(=O)CN(C(=O)Nc5cccc(F)c5)C[C@@H]34)cc2)cc1,-18,0,0,-6,-8,nt
O=C(O)c1ccc(Nc2c3ccccc3nc3ccccc23)cc1,-15,4,0,1,-18,-24
COc1cc(/C=C(\C#N)C(=O)c2ccc(O)c(O)c2)cc(I)c1O,i,63*,0,1,-15,-167
CN(C)c1cc(NC(=O)CN2CCCC2)c2ccccc2n1,36,-11,0,0,2,78*
CCCNC(=O)N1CC(=O)N2[C@H](C1)[C@@H](c1ccc(-c3ccccc3)cc1)[C@@H]2CO,nt,nt,0,nt,nt,nt
O=C(C[C@@H]1C[C@@H]2c3cc(NC(=O)Nc4ccccc4)ccc3O[C@@H]2[C@H](CO)O1)NCc1cccc(F)c1,7,-2,0,-1,4,3
COc1cccc(S(=O)(=O)N2CC[C@H]3[C@H](CO)Nc4ccc(C#Cc5ccccc5)cc4[C@H]32)c1,-1,0,0,1,-1,-4
C[C@H]1CCCCO[C@H](CN(C)C(=O)Nc2ccc(F)cc2)[C@@H](C)CN([C@@H](C)CO)C(=O)c2cc(NC(=O)Cc3ccccc3)ccc2O1,-28,43*,-1,-1,5,5
Cc1ccc(-c2cc(C(=O)NCCCN3CCOCC3)c3ccccc3n2)cc1,-1,-5,0,2,-6,3
SMILES,RAD52 anneal inh,CASP6 VEID inh,XiGFP reactiv,MLL AF4-AF9 inh,S100A4 MyoIIA,RAD54 inh
C[C@H](CO)N1C[C@H](C)[C@@H](CN(C)Cc2ccc(Oc3ccccc3)cc2)Oc2ccc(NC(=O)Nc3ccc(C(F)(F)F)cc3)cc2CC1=O,nt,nt,0,nt,nt,1
Cc1cccc(S(=O)(=O)N2CCCCN3[C@H](CO)[C@H](c4ccc(-c5ccccc5)cc4)[C@@H]3C2)c1,27,2,nt,-4,7,-2
COC(=O)c1ccc(COc2ccc(C)cc2[N+](=O)[O-])o1,-11,-1,0,nt,-3,5
CCOc1cc(N2CCOCC2)c(OCC)cc1NC(=O)C(C)Oc1ccccc1 (stereo not given),-8,4,0,29*,-8,4
Cc1nonc1NC(=O)CSc1nc2c(C)cccc2cc1C#N,nt,nt,65*,nt,nt,nt
CNC(C)C#Cc1ccc2oc3cc(C)c(C)cc3c(=O)c2c1 (stereo not given),-30,-4,2,5,-4,-4
COc1cc2ccccc2cc1C(=O)N(CCN(C)C)c1nc2c(F)cc(F)cc2s1,-3,-1,0,?,-6,3
CC=Cc1ccc2n(c1=O)C[C@@H]1[C@@H](CO)[C@H](C(=O)NC3CCCC3)[C@H]2N1Cc1ccncc1 (mixture of isomers),7,-4,0,-22,-25,4
CN(C)CCCN(C(=O)c1ccc(S(=O)(=O)N2CCc3ccccc3C2)cc1)c1nc2ccc(F)cc2s1,-1,2,2,2,-1,5
O=C1CCC2=C(CCCC2=O)N1,-6,0,0,0,4,nt
COc1cccc(CNc2nc3cc(-c4ccc(C(=O)N5CCN(C)CC5)cc4)sc3c(=O)n2C)c1,20,-11,0,2,8,18
Cc1noc(C)c1NC(=O)Nc1cccc2c1O[C@@H](CN(C)Cc1ccc(C(F)(F)F)cc1)[C@H](C)CN([C@@H](C)CO)C2=O,7,nt,0,-1,nt,0
COc1ccc(/C=N/Nc2cc(C)nc3ccc(Br)cc23)cc1,4,-6,0,13,-2,119*
O=C1C(Cl)=C(NCc2cccnc2)C(=O)c2ccccc21,-5,87*,0,5,-11,14
